In ChEMBL document CHEMBL1145957 (J Med Chem, 2003):

Columns and labels:
Trypanosoma brucei [1] = assay: Effective concentration in vitro against the bloodstream trypomastigote form of Trypanosoma brucei; type: functional, organism-based
In short: (§1)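 T. brucei brucei AnTat 1.9 bloodstream forms kept cell-free at 10⁵ trypanosomes/mL. Drug added in 10-fold dilutions, 50 to 0.01 μM final, 16 replicates per dilution and control. Incubated 48 h at 37 °C, 5% CO2.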

Trypanosoma brucei [2] = assay: Minimum effective concentration in vitro against the bloodstream trypomastigote form of Trypanosoma brucei; type: functional; details: read-out: MEC; in short: as §1
Leishmania infantum [3] = assay: In vitro percent inhibition against mouse peritoneal macrophages infected with Leishmania infantum at 25 uM concentration; type: functional
In short: (§2)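 Primary mouse peritoneal macrophages seeded at 30 000 cells/well. After 24 h, spleen-derived L. infantum (MOHM/MA BE/67) amastigotes added at a 10:1 infection ratio with 2-fold drug dilutions. Incubated 5 days at 37 °C, 5% CO2; uninfected cultures treated in parallel. Total parasite load or infected-macrophage count scored microscopically on Wright-stained slides, versus untreated controls.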

Leishmania infantum [4] = assay: In vitro percent inhibition against mouse peritoneal macrophages infected with Leishmania infantum at 12.5 uM concentration; type: functional; in short: as §2
Leishmania infantum [5] = assay: In vitro percent inhibition against mouse peritoneal macrophages infected with Leishmania infantum at 6.2 uM concentration; type: functional; in short: as §2
Trypanosoma cruzi [6] = assay: In vitro percent inhibition against mouse peritoneal macrophages infected with Trypanosoma cruzi at 6.2 uM concentration; type: functional
In short: (§3)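 Mouse peritoneal macrophages seeded at 30 000 cells/well. After 24 h, about 100 000 T. cruzi Tulahen CL2 trypomastigotes per well added with 2-fold drug dilutions. Incubated 4 days at 37 °C, 5% CO2; uninfected cultures treated alike. Reduction of total parasite load (free trypomastigotes plus intracellular amastigotes) versus untreated controls scored microscopically.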

Leishmania infantum [7] = assay: In vitro percent inhibition against mouse peritoneal macrophages infected with Leishmania infantum at 3.1 uM concentration; type: functional; in short: as §2
Trypanosoma cruzi [8] = assay: In vitro percent inhibition against mouse peritoneal macrophages infected with Trypanosoma cruzi at 3.1 uM concentration; type: functional; in short: as §3
Trypanosoma cruzi [9] = assay: In vitro percent inhibition against mouse peritoneal macrophages infected with Trypanosoma cruzi at 12.5 uM concentration; type: functional; in short: as §3
Trypanosoma cruzi [10] = assay: In vitro percent inhibition against mouse peritoneal macrophages infected with Trypanosoma cruzi at 25 uM concentration; type: functional; in short: as §3
Trypanosoma cruzi [11] = assay: Percent inhibition in vitro against intracellular form of Trypanosoma cruzi at 90 uM concentration; type: functional
In short: (§4)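 T. cruzi Y strain (MHOM/BR/OO/Y) trypomastigotes, grown in L6 myoblast cultures, infect mouse peritoneal macrophages in medium with drug from 90 to 3 μM. Incubation 72 h at 37 °C. Activity read as percent of infected macrophages in treated cultures.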

Leishmania donovani = assay: Percent inhibition in vitro against intracellular form of Leishmania donovani at 90 uM concentration; type: functional
In short: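 Hamster-spleen-derived L. donovani (MHOM/ET/67/L82) amastigotes infect mouse peritoneal macrophages in chamber slides. Infected cells kept with drug across 90–3 μM in quadruplicate for 7 days at 37 °C. Activity taken as percentage of macrophages cleared of amastigotes; sodium stibogluconate served as positive control.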

Trypanosoma cruzi [12] = assay: Percent inhibition in vitro against intracellular form of Trypanosoma cruzi at 30 uM concentration; type: functional; in short: as §4
Trypanosoma cruzi [13] = assay: Percent inhibition in vitro against intracellular form of Trypanosoma cruzi at 10 uM concentration; type: functional; in short: as §4
[14] = system: Homo sapiens (MRC-5 cells); assay: Concentration that cause cytotoxicity at 1.5 uM concentration
[15] = system: Homo sapiens (MRC-5 cells); assay: Concentration that cause cytotoxicity at 12.5 uM concentration
Leishmania infantum [16] = assay: In vitro percent inhibition against mouse peritoneal macrophages infected with Leishmania infantum at 25 uM concentration; Toxic for macrophage; type: functional, organism-based; in short: as §2
[17] = system: Homo sapiens (MRC-5 cells); assay: Concentration that cause cytotoxicity at 3.1 uM concentration
[18] = system: Homo sapiens (MRC-5 cells); assay: Concentration that cause cytotoxicity at 25 uM concentration
Trypanosoma cruzi [19] = assay: In vitro percent inhibition against mouse peritoneal macrophages infected with Trypanosoma cruzi at 25 uM concentration; Toxic for macrophage; type: functional, organism-based; in short: as §3
[20] = system: Homo sapiens (MRC-5 cells); assay: Concentration that cause cytotoxicity at 6.2 uM concentration
Trypanosoma cruzi [21] = assay: Percent inhibition in vitro against intracellular form of Trypanosoma cruzi at 3 uM concentration; type: functional; in short: as §4
Trypanosoma cruzi [22] = assay: Effective dose against Trypanosoma cruzi; type: functional
[23] = system: Homo sapiens (MRC-5 cells); assay: Concentration that cause cytotoxicity at 25 uM concentration in human MRC-5 cells
[24] = system: Homo sapiens (MRC-5 cells); assay: Concentration that cause cytotoxicity at 3.1 uM concentration in human MRC-5 cells
[25] = system: Homo sapiens (MRC-5 cells); assay: Concentration that cause cytotoxicity at 12.5 uM concentration in human MRC-5 cells
[26] = system: Homo sapiens (MRC-5 cells); assay: Concentration that cause cytotoxicity at 6.2 uM concentration in human MRC-5 cells

Work on Cn1c(-c2nnc(N)s2)nc(Br)c1[N+](=O)[O-] yielded an EC50 (Trypanosoma brucei [1]) of 0.5 µM and a minimal effective concentration (Trypanosoma brucei [2]) of 3.3 µM.

With Cn1c([N+](=O)[O-])cnc1-c1nnc(NC(=O)CCCC(=O)NC2C(O)OC(CO)C(O)C2O)s1 (centres undefined) the inhibition at 25 µM (Leishmania infantum [3]) was 0%, the inhibition at 12.5 µM (Leishmania infantum [4]) was 0% and the inhibition at 6.2 µM (Leishmania infantum [5]) was 0%. The inhibition at 6.2 µM (Trypanosoma cruzi [6]) was 60%, the inhibition at 3.1 µM (Leishmania infantum [7]) was 0% and the inhibition at 3.1 µM (Trypanosoma cruzi [8]) was 20%. The inhibition at 12.5 µM (Trypanosoma cruzi [9]) was 99% and the inhibition at 25 µM (Trypanosoma cruzi [10]) was 99%.

With Cn1c(-c2nnc(N)s2)nc(N2CCCCC2)c1[N+](=O)[O-] the inhibition at 90 µM (Trypanosoma cruzi [11]) was 41%, the inhibition at 90 µM (Leishmania donovani) was 0% and the inhibition at 30 µM (Trypanosoma cruzi [12]) was 3%. It also gave an inhibition at 10 µM (Trypanosoma cruzi [13]) of 0%.

Cn1c([N+](=O)[O-])cnc1S(C)(=O)=O showed an inhibition at 1.5 µM [14] of 21%, an EC50 (Trypanosoma brucei [1]) of 8 µM and a minimal effective concentration (Trypanosoma brucei [2]) greater than 49 µM. For the same compound, the inhibition at 12.5 µM [15] was 29%, the inhibition at 12.5 µM (Leishmania infantum [4]) was 0% and the inhibition (Leishmania infantum [16]) was “Toxic for macrophage”. For the same compound, the inhibition at 6.2 µM (Leishmania infantum [5]) was 0%, the inhibition at 6.2 µM (Trypanosoma cruzi [6]) was 0% and the inhibition at 3.1 µM (Leishmania infantum [7]) was 0%. For the same compound, the inhibition at 3.1 µM [17] was 28%, the inhibition at 25 µM [18] was 85% and the inhibition at 3.1 µM (Trypanosoma cruzi [8]) was 0%. The inhibition (Trypanosoma cruzi [19]) was “Toxic for macrophage” and the inhibition at 12.5 µM (Trypanosoma cruzi [9]) was 0%.

Compound Nc1nnc(-c2ccc([N+](=O)[O-])o2)s1 has an inhibition at 25 µM (Leishmania infantum [3]) of 40%, an inhibition at 6.2 µM [20] of 0% and an inhibition at 12.5 µM [15] of 0%. It also gave an inhibition at 6.2 µM (Leishmania infantum [5]) of 0%, an inhibition at 6.2 µM (Trypanosoma cruzi [6]) of 95% and an inhibition at 3.1 µM [17] of 0%. The inhibition at 25 µM [18] was 4%.

With Cn1c(-c2nnc(N)s2)nc(C(F)(F)F)c1[N+](=O)[O-] the EC50 (Trypanosoma brucei [1]) was 25 µM and the minimal effective concentration (Trypanosoma brucei [2]) was greater than 34 µM.

N/C(S)=N/N=C/c1ccc([N+](=O)[O-])s1 gave an inhibition at 25 µM (Leishmania infantum [3]) of 40%, an inhibition at 6.2 µM [20] of 0% and an inhibition at 12.5 µM [15] of 0%. For the same compound, the inhibition at 6.2 µM (Leishmania infantum [5]) was 0%, the inhibition at 6.2 µM (Trypanosoma cruzi [6]) was 40% and the inhibition at 3.1 µM [17] was 0%. The inhibition at 25 µM [18] was 0% and the inhibition at 25 µM (Trypanosoma cruzi [10]) was 90%.

With Cn1c([N+](=O)[O-])cnc1/C=N/N=C(/N)S the inhibition at 90 µM (Trypanosoma cruzi [11]) was 99%, the inhibition at 3 µM (Trypanosoma cruzi [21]) was 54% and the inhibition at 30 µM (Trypanosoma cruzi [12]) was 93%. It also gave an inhibition at 10 µM (Trypanosoma cruzi [13]) of 71% and an ED50 (Trypanosoma cruzi [22]) of 3.3 µM.

Work on Cn1c([N+](=O)[O-])cnc1-c1nnc(NC(=O)C(F)(F)F)s1 yielded a minimal effective concentration (Trypanosoma brucei [2]) of 31 µM.

Compound NC(=O)N/N=C/c1ccc([N+](=O)[O-])o1 [NITROFURAZONE] has an Inhibition [23] of 0%, a minimal effective concentration (Trypanosoma brucei [2]) of 5 µM and an inhibition at 25 µM (Leishmania infantum [3]) of 0%. For the same compound, the Inhibition [24] was 0%, the Inhibition [25] was 0% and the Inhibition [26] was 0%. The inhibition at 6.2 µM (Leishmania infantum [5]) was 0%, the inhibition at 6.2 µM (Trypanosoma cruzi [6]) was 40% and the inhibition at 25 µM (Trypanosoma cruzi [10]) was 99%.

For Nc1nnc(-c2ccc([N+](=O)[O-])o2)o1, the minimal effective concentration (Trypanosoma brucei [2]) was greater than 51 µM.

Work on Cn1c(-c2nnc(N)s2)nc(Sc2ccccc2)c1[N+](=O)[O-] yielded an inhibition at 25 µM (Leishmania infantum [3]) of 0%, an inhibition at 6.2 µM [20] of 0% and an inhibition at 12.5 µM [15] of 3%. The inhibition at 12.5 µM (Leishmania infantum [4]) was 0%, the inhibition at 6.2 µM (Leishmania infantum [5]) was 0% and the inhibition at 6.2 µM (Trypanosoma cruzi [6]) was 0%. The inhibition at 3.1 µM (Leishmania infantum [7]) was 0%, the inhibition at 25 µM [18] was 40% and the inhibition at 3.1 µM (Trypanosoma cruzi [8]) was 0%. It also gave an inhibition at 12.5 µM (Trypanosoma cruzi [9]) of 60% and an inhibition at 25 µM (Trypanosoma cruzi [10]) of 80%.

With Cc1nc(-c2nnc(N)s2)n(C)c1[N+](=O)[O-] the EC50 (Trypanosoma brucei [1]) was greater than 41 µM and the minimal effective concentration (Trypanosoma brucei [2]) was greater than 41 µM.

Cc1ccc(C(=O)Nc2ccc(S(=O)(=O)O)c3cc(S(=O)(=O)O)cc(S(=O)(=O)O)c23)cc1NC(=O)c1cccc(NC(=O)Nc2cccc(C(=O)Nc3cc(C(=O)Nc4ccc(S(=O)(=O)O)c5cc(S(=O)(=O)O)cc(S(=O)(=O)O)c45)ccc3C)c2)c1 [SURAMIN] showed an EC50 (Trypanosoma brucei [1]) of 0.02 µM and a minimal effective concentration (Trypanosoma brucei [2]) of 0.8 µM.

With CC(=O)Nc1nnc(-c2ncc([N+](=O)[O-])n2C)s1 the EC50 (Trypanosoma brucei [1]) was 0.2 µM, the minimal effective concentration (Trypanosoma brucei [2]) was 1.6 µM and the inhibition at 25 µM (Leishmania infantum [3]) was 40%. The inhibition at 6.2 µM [20] was 0%, the inhibition at 12.5 µM [15] was 0% and the inhibition at 12.5 µM (Leishmania infantum [4]) was 40%. The inhibition at 6.2 µM (Leishmania infantum [5]) was 0%, the inhibition at 6.2 µM (Trypanosoma cruzi [6]) was 99% and the inhibition at 3.1 µM (Leishmania infantum [7]) was 0%. It also gave an inhibition at 25 µM [18] of 0%, an inhibition at 3.1 µM (Trypanosoma cruzi [8]) of 99% and an inhibition at 12.5 µM (Trypanosoma cruzi [9]) of 99%. It also gave an inhibition at 25 µM (Trypanosoma cruzi [10]) of 99%.
